The full list was thinned out, with hits kept by preference.
PGC1a Ac signal: compounds raising PGC1a acetylation signal, primary screen, PGC1a modulator project, cell-based, U2OS, AlphaScreen, signal-increasing mode; overnight; activation, % at 15.6 µM; 350,000 compounds, 0.21% hits; AID 651723, 2012;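 active = every replicate reaching activation of at least 50%, whatever the mean replicate activation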;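 also: hits raise the AlphaScreen acetylation signal above neutral controls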
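Incubation: overnight compound treatment, 37 °C. System: U2OS cells transduced with flag-tagged PGC1a and GCN5 acetyltransferase. Detection: AlphaScreen lysate read. Compound: single-point compound dosing.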
* hit, by the source's call.

SMILES | PGC1a Ac signal
O=C(CCC1CCCN(C(=O)c2cc(C3CC3)[nH]n2)C1)N1CCN(c2ccccn2)CC1 (stereo not given) | -97.8
O=C(NCc1ccco1)c1scc2c1OCCO2 | -50.0
CC1(C)OC(=O)C(=Cc2ccc[nH]2)C(=O)O1 | -40.2
O=C(O)c1cccc(N2C(=O)CSC2c2c(F)cccc2Cl)c1 (stereo not given) | 56.3*
Cc1ccc(NC(=O)CCC(=O)N/N=C/c2ccc([N+](=O)[O-])o2)cc1C | 126.1*
Cc1ccc(OCC(=O)N/N=C/c2ccc([N+](=O)[O-])o2)cc1 | 84.2*
O=C(Nc1ccccc1)Nc1cc(Cl)cc(Cl)c1 | -39.0
CCC(CC)NC(=O)Cc1ccc(S(=O)(=O)N2CCOCC2)s1 | 52.4*
O=C(NC1=NCCS1)C1CC(=O)N(c2ccccc2)C1 (stereo not given) | 68.0*
COc1ccc([N+](=O)[O-])cc1NCc1ccccc1 | 83.6*
Cn1c(=O)c2c(ncn2CC(=O)O)n(C)c1=O | -42.7
O=C(N/N=C/C(Br)=C/c1ccccc1)c1n[nH]c2c1CCC2 | 72.4*
Cc1ccc(Nc2nc(C)cc(C)c2C(N)=O)c(C)c1 | -40.5
C=CCc1ccc(OCCCCNC(C)CC)c(OC)c1 (stereo not given) | -26.3
Cc1ccc(NC(=O)c2ccc([N+](=O)[O-])o2)cc1S(=O)(=O)N1CCOCC1 | 190.7*
Cc1cnc(NC(=O)c2nn(C)cc2[N+](=O)[O-])s1 | 130.8*
COc1ccc(S(=O)(=O)N2CCCCN3[C@@H](CO)[C@@H](c4ccc(C5=CCCCC5)cc4)[C@@H]3C2)cc1 | 57.3*
C[C@H]([C@@H](N)C(=O)N[C@@H](C(=O)O)[C@@H]1O[C@H](n2ccc(=O)[nH]c2=O)[C@@H](O)[C@H]1O)[C@@H](O)c1ccc(O)cn1 | -45.6
O=[N+]([O-])c1ccc(N=Nc2c(Cl)cc(O)cc2Cl)cc1 | 53.4*
Cc1ccc(S(=O)(=O)C(NC(=O)c2ccccc2)=C(Cl)Cl)cc1 | 59.7*
CC(C)CC(OC(=O)c1cccs1)C(=O)NCc1ccco1 (stereo not given) | 86.5*
CCOC(=O)C(=CNc1ccc(C)cc1C)C(=O)OCC | -41.5
CCN(CC)c1ccc(NC(=O)c2cc(OC)cc(OC)c2)c(C)c1 | 98.6*
Cc1ccc(Cn2ncc(Cl)c(Cl)c2=O)cc1 | 111.8*
CC(C)(C)NC(=O)C(=O)NNC(=O)c1cccc([N+](=O)[O-])c1 | -56.9
SMILES | PGC1a Ac signal
CN(C)c1ccc(C=C2SC(=S)NC2=O)cc1 | -51.2
NC(=S)N/N=C/c1cccc(O)c1O | 75.9*
Cc1nc2ncnn2c(C)c1CCC(=O)N1CCN(c2ccccn2)CC1 | -43.4
CN(C[C@H]1N[C@@H](CO)[C@@H]1c1ccc(C2=CCCC2)cc1)C(=O)c1cccc(F)c1 | -76.2
O=[N+]([O-])c1ccc(Oc2cccc(F)c2)c2ccncc12 | -70.6
O=C(CNc1cccc2ccccc12)N/N=C/C(Br)=C/c1ccccc1 | 213.4*
O=C(COc1ccc([N+](=O)[O-])cc1)Nc1ccc(C(=O)NCc2cccnc2)cc1 | 191.9*
COCCNC(=O)C(c1ccc(F)cc1)N(Cc1ccco1)C(=O)CCC(=O)Nc1nccs1 (stereo not given) | -41.4
O=S1(=O)CC=C(CSC(=S)NC2CCS(=O)(=O)C2)C1 (stereo not given) | -47.2
CCS(=O)(=O)Nc1ccc2c(c1)C(=O)N(C)C[C@@H](OC)[C@H](C)CN(Cc1ccccn1)[C@@H](C)CO2 | -44.4
Cc1ccc(-c2c(C#N)c(N)n(-c3ccccc3)c(=O)c2C#N)cc1 | 65.7*
Cc1ccc(CN(C(=O)Cn2nnc3ccccc32)C(C(=O)NCc2ccco2)c2cccs2)cc1 (stereo not given) | -45.6
O=C1C(N2CCOCC2)=C(n2nnc3ccccc32)C(=O)c2ccccc21 | -61.3
CCSc1ccccc1C(=O)NCCCn1ccnc1 | -94.6
Cc1ccc(S(=O)(=O)N/N=C/c2c[nH]c3ccccc23)cc1 | -104.5
CCCCN=C1NC(=O)C(CC(=O)Nc2ccc(Cl)cc2)S1 (stereo not given) | 171.3*
CCC1(CC)Cc2ccccc2-c2nc(CN(C)C)[nH]c(=O)c21 | 53.3*
COc1ccccc1C(=O)Nc1nnc(CCc2ccccc2)s1 | 69.0*
CCCCOc1ccc(C(=O)C(CN2CCOCC2)c2ccccc2)cc1 (stereo not given) | -79.6
CO[C@H]1CN(C)C(=O)c2ccc(NC(=O)c3ccno3)cc2OC[C@H](C)NC[C@H]1C | -50.5
CCOc1cc(/C=C2\CN(C)C/C(=C\c3ccc(O)c(OCC)c3)C2=O)ccc1O | -53.2
COc1ccc(-c2noc(CCC(=O)N3CCN(c4cccc(C)c4C)CC3)n2)cc1 | -43.5
NCC[C@H]1CC[C@@H](NC(=O)C2CCCCC2)[C@@H](CO)O1 | -55.8
CCOc1ccc(-c2[nH]ncc2-c2ccc(OC)c(OC)c2)c(O)c1 | 67.6*
COc1ccccc1CN1C[C@@H]2C[C@@H](c3cccc(C)n3)N3CCC[C@@]23C1=O | -43.2
SMILES | PGC1a Ac signal
COc1ccccc1Oc1ccc2c(c1)C(=O)N(c1ccc(C)cc1)C2=O | -103.7
Cc1cccc(N2C(=O)C(Cl)=C(N3CCOCC3)C2=O)c1 | -81.3
O=C(CCc1nc2ccccc2c(=O)[nH]1)OCC(=O)N1CCc2ccccc21 | -52.6
C[C@H](CO)N1C[C@H](C)[C@@H](CN(C)C(=O)c2ccccn2)Oc2ncc(-c3cccc(C#N)c3)cc2C1=O | -57.5
CC(C)NC(=O)N(C)C[C@H]1Oc2c(NS(=O)(=O)c3cn(C)cn3)cccc2C(=O)N([C@@H](C)CO)C[C@@H]1C | -44.5
CC(C)c1ccc(NC(=O)c2ccc3c(c2)CCN3S(C)(=O)=O)cc1 | -81.9
Oc1ccc(C=Nc2ccc(N3CCOCC3)cc2)c(O)c1 | -64.2
C[C@@H]1CCCCO[C@H](CN(C)Cc2ccc3c(c2)OCO3)[C@@H](C)CN([C@@H](C)CO)C(=O)c2cc(NC(=O)Nc3ccc(C(F)(F)F)cc3)ccc2O1 | -53.5
O=C(Nc1ccc(N2CCN(Cc3ccccc3F)CC2)cc1)c1ccc([N+](=O)[O-])o1 | -72.7
O=C(Nc1cccc(S(=O)(=O)N2CCCCC2)c1)c1ccc([N+](=O)[O-])o1 | 225.7*
CC1CCCCC12NC(=O)N(CC(=O)NCc1ccc3c(c1)OCO3)C2=O (stereo not given) | -45.9
C[C@@H]1CN([C@@H](C)CO)C(=O)c2cc(-c3cccc(C#N)c3)cnc2O[C@H]1CN(C)C(=O)c1ccccn1 | -57.5
C[C@@H]1CN([C@H](C)CO)C(=O)c2cccc(NC(=O)c3ccc(-c4nccs4)cc3)c2O[C@@H]1CN(C)Cc1ccc(C(=O)Nc2ccccc2N)cc1 | -51.1
CCCCCCC[C@@H](C/C=C/CCC(=O)O)OC | -45.2
Cc1ccc2nc(C)cc(OCC(=O)O)c2c1 | 59.0*
COc1ccc(Oc2c(Cl)cnn(-c3ccc(F)cc3)c2=O)cc1 | 81.4*
CCOC(=O)C1=Nc2ccccc2C1=[N+]=[N-] | -44.9
O=C(CC1SC(=NCc2ccccc2)NC1=O)Nc1ccccc1 (stereo not given) | 98.6*
O=C1C=C(c2c(O)ccc3ccccc23)c2ccccc2C1=O | -54.1
COC(=O)C1CCN(Cc2nnc(-c3ccccc3)o2)CC1 | -46.9
N#Cc1ccc(Cn2c(=O)c(C#N)c3n(c2=O)CCC3)cc1 | -47.1
CC1=NN(c2ccc(C)c(C)c2)C(=O)/C1=C\C=C\c1ccc([N+](=O)[O-])o1 | -59.3
CCC(=O)N1C[C@H](C)[C@@H](OC)CN(C)C(=O)c2ccc(NC(=O)Nc3ccccc3)cc2OC[C@@H]1C | -44.8

Compound activity as filed in PubChem.
